Compound activity as filed in PubChem.
KCNQ1 pot – potentiates or activates the human KCNQ1 potassium channel. P51787. CHO-K1 KCNQ1, thallium flux FluxOR fluorescence; hits give high values. B-score at 10 µM. 310,000 tested, 0.35% active;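 active = fluorescence ratio B-score, a plate-corrected score, at least three library SD, with initial intensity B-score within 5 SD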
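Doses: Single concentration per compound, DMSO matched to controls | Test system: KCNQ1-transfected CHO-K1 cells | Timing: 90 min dye loading and 20 min compound exposure, both at room temperature | Measured by: Kinetic FluxOR thallium fluorescence, 10-s 1-Hz baseline, 110-s post-stimulus read | Medium: Assay buffer with matched DMSO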
KCNK9 inh – inhibitors of human KCNK9 two-pore domain potassium channel; Q9NPC2; HEK293 KCNK9, FluxOR thallium flux fluorescence; hits give low values; B-score at 10 µM; 310,000 tested, 1.2% active;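 active = ratio B-score over 3 SD below the library mean, with starting fluorescence within 5 SD of its mean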;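 also: negative B-score means less thallium flux so channel inhibition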
KCNK3 block – human KCNK3 channel inhibition, primary screen; CHO-KCNK3 thallium flux, FluxOR fluorescence; hits give low values; O14649; AID 602410; B-score at 10 µM; 340,000 tested, 0.84% active;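 active = B-score under library mean minus 4 SD, starting fluorescence ratio at most library mean plus 5 SD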;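 also: more negative B-score means stronger inhibition of thallium flux through KCNK3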
Kir21 block – Kir2.1 (mouse) channel inhibition. P35561. HEK293-Kir2.1, FluxOR thallium flux fluorescence; hits give low values. B-score at 10 µM. 310,000 tested, 0.85% active. AID 1672;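 active = fluorescence ratio B-score at or below minus 3 SD of library scores, with starting-brightness B-score within 2 SD, cut at about -4.2 in these data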;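 also: channel flux triggered by added potassium and thallium sulfate stimulus; B-score of peak minus minimum fluorescence over baseline after thallium stimulus; more negative B-score means stronger Kir2.1 block with less thallium influx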
Target sequence (P35561 whole entry, looked up): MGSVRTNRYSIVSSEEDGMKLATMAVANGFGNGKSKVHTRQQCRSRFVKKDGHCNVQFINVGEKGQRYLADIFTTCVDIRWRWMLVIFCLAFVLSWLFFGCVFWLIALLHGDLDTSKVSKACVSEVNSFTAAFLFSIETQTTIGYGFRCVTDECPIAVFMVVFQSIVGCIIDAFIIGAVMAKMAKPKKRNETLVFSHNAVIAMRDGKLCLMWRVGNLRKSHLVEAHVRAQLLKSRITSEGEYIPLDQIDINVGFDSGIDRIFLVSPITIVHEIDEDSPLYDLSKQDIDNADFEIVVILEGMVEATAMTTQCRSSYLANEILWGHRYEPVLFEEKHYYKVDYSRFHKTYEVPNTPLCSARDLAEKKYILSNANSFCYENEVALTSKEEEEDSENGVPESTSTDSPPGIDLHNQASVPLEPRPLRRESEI
KCNQ1 block – inhibitors of human KCNQ1 potassium channel; P51787; CHO-K1 KCNQ1, FluxOR thallium flux fluorescence; hits give high values; B-score at 10 µM; 310,000 tested, 1.3% active; AID 2642;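 active = compounds whose thallium flux B-score, printed positive for inhibition, exceeds three library SD while starting fluorescence stays within three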;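 also: channel opened by potassium depolarization with thallium stimulus after 20 min compound exposure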
hERG protect – hERG (human) protection from proarrhythmic block; 310,000 tested, 0.51% active; activation (rescue from dofetilide block), less the hit threshold, % at 10 µM; CHO-hERG, FluxOR thallium flux, dofetilide IC70 present; Q12809;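 active = activation above the mean of controls blocked by dofetilide plus 5 SD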;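 also: thallium influx through hERG after potassium depolarization seen as dye fluorescence rise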
An asterisk follows results filed as active; i = inactive; x = no result given. Shown are actives, neighbours in structure and some others; about 3.8% of the full set was active somewhere.

SMILES | KCNQ1 pot | KCNK9 inh | KCNK3 block | Kir21 block | KCNQ1 block | hERG protect
Cc1ccc(-c2csc(N=C(N)N)n2)c(C)c1 | i | i | i | -8.3* | i | -15
COC(=O)c1cc2c(-c3ccccc3)cc3ccccn3c-2c1C(=O)OC | i | i | -8.9* | -0.28 | i | -6
CC(C)(C)C(=O)Cn1c(=N)n(Cc2ccccc2Cl)c2ccccc21 | i | i | i | -0.28 | i | -8
Oc1c(/C=N/c2ccccn2)sc2ccccc12 | 11* | i | i | -0.04 | i | -9
CCCOc1ccc(CN(CCC#N)C(=S)NC(=O)c2ccccc2)cc1 | 14* | i | i | -0.41 | i | 59*
CCCCCn1c(NCc2ccco2)nc2ccccc21 | i | i | i | -4.5* | i | -10
CCN(CC)c1ccc(/C=c2\sc3nc4ccccc4n3c2=O)c(O)c1 | i | i | i | -1.1 | 9* | -36
CCOC(=O)C1CCN(CC(=O)Nc2cc(S(=O)(=O)N3CCCCC3)ccc2Cl)CC1 | x | x | i | x | x | x
CCOC(=O)c1c(NC(=O)c2ccc(C)cc2)sc2c1CC(C)(C)OC2 | i | i | i | 0.97 | 8* | -7
CCOC(=O)C1=CN(CC)S(=O)(=O)NC1c1ccc2ccccc2c1 (stereo not drawn) | x | x | i | x | x | x
N/C(Cc1ccc(Cl)cc1Cl)=N\OC(=O)c1cccs1 | i | i | i | -0.09 | i | -19
CCOc1ccc2nc(/N=C/c3nc(-c4ccc(Br)cc4)oc3O)sc2c1 | 25* | i | i | 0.9 | i | 6.7*
O=C(CCN1CCN(c2ccccc2)CC1)N/N=C/c1ccccc1OC(F)F | i | i | i | -0.12 | i | -12
CC(C)Oc1cccc(C(=O)Nc2ccccc2N2CCOCC2)c1 | i | i | i | 0.53 | i | -5
N#Cc1nc(COc2ccc(Cl)cc2)oc1N1CCCCCC1 | x | x | -8.7* | x | x | x
COc1nccnc1NS(=O)(=O)c1ccc(NC(=S)NC(=O)c2ccccc2F)cc1 | 8* | i | i | 1 | i | 1
Cc1cccc(-c2noc(CN(C(=O)c3ccc(Br)o3)C(C)C)n2)c1 | i | i | i | -1.1 | i | -10
Cc1ccc(C2CC(=O)NC(SCc3ccccc3)=C2C#N)o1 (stereo not drawn) | i | i | i | -6.9* | i | -14
Oc1c(Br)cc(Br)cc1C=Nc1ccc2[nH]ncc2c1 | 10* | -7.7* | i | -3.5 | i | 5.4*
Cc1[nH]n(-c2cccc3ccccc23)c(=O)c1/C=N/c1sc2c(c1C#N)CCC2 | 11* | i | i | 0.58 | i | 2
Cc1cc(Nc2ccccc2)nc(NCc2ccccc2)n1 | i | i | i | -11* | i | -22
CCOc1ncccc1C(=O)OC(C)C(=O)Nc1ccc(Cl)cn1 (stereo not drawn) | x | x | i | x | x | x
NC(=O)c1c(NC(=O)c2cccnc2)sc2c1CCCCC2 | i | i | i | 0.73 | i | -2
CC1Sc2ccc(S(=O)(=O)CCC(=O)NC3CCCCC3C)cc2NC1=O (stereo not drawn) | i | i | i | 0.45 | i | -4
Cc1c(C(=O)NC2CCN(Cc3ccccc3)C2)oc2ccc(Br)cc12 (stereo not drawn) | i | i | i | -10* | i | -18
SMILES | KCNQ1 pot | KCNK9 inh | KCNK3 block | Kir21 block | KCNQ1 block | hERG protect
CCOC(=O)C1(Cc2ccccc2)CCCN(Cc2ccc(OCCO)cc2)C1 (stereo not drawn) | i | i | i | -1 | i | -19
O=C(O)COc1ccccc1/C=N/NC(=O)c1cccc(S(=O)(=O)N2CCOCC2)c1 | i | i | i | 0.05 | i | 5.4*
COc1ccc2c(c1)CCCN2C(N)=Nc1ccc(Cl)cc1 | i | i | i | -7.6* | i | -5
COc1cccc(/C=C/C(=O)OCC(=O)NC2CC2)c1OC | x | x | i | x | x | x
CC(C)(C)c1ccc(C(=O)CC(=O)c2cc(Cl)ccc2O)cc1 | i | i | i | -0.03 | i | 7.7*
COc1ccccc1Cn1c(C(C)C)nc2ccccc21 | i | i | i | -5* | i | -8
COCCCNC(=O)Cn1c(=O)n(CCCCCC(=O)NCc2ccc3c(c2)OCO3)c(=O)c2sccc21 | i | i | i | -0.16 | i | -15
Cc1cnc(=O)[nH]c1SCc1ccc(C(F)(F)F)cc1 | i | i | i | -0.05 | i | -5
O=C(NCCC(c1ccccc1)c1ccccc1)c1cccs1 | i | -7* | i | -3.2 | i | -4
Cc1cccc(OCc2n[nH]c(=S)n2C2CCCCC2)c1 | 8* | i | i | -0.36 | i | -2
COc1ccc(C(=O)N[C@H](C(=O)N2CCN(c3ccccc3F)CC2)C(C)C)cc1 | i | i | i | 3.3 | i | 4.9*
Cc1ccc(OCC(=O)NNC(=O)C(=O)NC(C)(C)C)cc1 | 8* | i | i | 1.6 | i | 3
O=C(COC(=O)C1CCC(=O)N1)Nc1ccccc1Br (stereo not drawn) | i | i | i | 2.3 | i | -14
Cc1nn(C)cc1C(C(=O)NC1CCCCC1)N(Cc1ccc(F)cc1)C(=O)c1cnccn1 (stereo not drawn) | i | i | i | -0.06 | i | -2
CC1CCCCN1C(=O)CCC(=O)Nc1nnc(C2CCCCC2)s1 (stereo not drawn) | i | -6.9* | i | -1.2 | i | -6
CC#CC[N+](C)(C)CCCCCCCCCCCC | i | i | i | -5* | 6* | -23
Cc1cc(Br)ccc1OCCNCc1ccccc1 | i | i | i | -10* | i | -8
O=C1NC(=O)/C(=C/c2ccccc2Oc2ccc(Cl)cc2)S1 | i | i | i | -0.07 | 11* | -10
CCOC(=O)/C(=C\C=C\c1ccccc1)NC(=O)c1ccccc1 | i | i | i | -0.71 | i | -8
CCOc1ccc(NC(=O)Nc2cccc(C(=O)O)c2)cc1 | i | i | i | -1 | i | -2
CC1CCCCN1CCNC(=O)CN1C(=O)CSc2ccc(S(=O)(=O)N3CCCCC3)cc21 (stereo not drawn) | i | i | i | -1.2 | i | -3
CCN(Cc1ccccc1)C(=O)CN1C(=O)COc2ccc(S(=O)(=O)N3CCCCCC3)cc21 | i | i | i | -1.6 | i | -15
O=c1c2cc(Br)ccc2nc(-c2ccc(Cl)cc2)n1O | 104* | i | i | -1.7 | i | 35*
Oc1cccc(NC(=S)Nc2cccnc2)c1 | i | i | i | -0.04 | i | -4
CC(C)c1nc(N2CCN(C(=O)c3ccco3)CC2)c(C#N)c2c1COC(C)(C)C2 | i | i | i | -2.1 | i | -21
